The list is not random: actives were taken first. Their share in the collection is about 1.8%.
XBP1 UPR activ: adaptive UPR (XBP1) activation. CHO-XBP1 luciferase reporter, IRE1-XBP1 UPR activation, luminescence; percent of tunicamycin response, DMSO as zero. 330,000 tested, 0.33% active. activation, % at 20 µM;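 active = versus positive control, 20 µM dose yields 30% or more activation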;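 note: 100% = tunicamycin at 10 µg/mL and 0% = DMSO only wells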
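incubation = overnight seeding at 37 °C, 6 h compound treatment at 37 °C | assay system = CHO-XBP1 cells stably carrying IRE1-XBP1-driven luciferase reporter | input = 1000 cells per well | detection = luciferase luminescence | dosing = single point, 20 µM final compound, 1% DMSO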
697 NFkB inh: inhibitors of the PMA/ionomycin-induced NF-kB reporter in 697 B cells; 697 B-cell NF-kB luciferase reporter, 16 h; inhibition, % at 4 µM; 330,000 tested, 0.33% active; in the data active = inhibition above about 35%
Jurkat NFkB inh: inhibitors of the PMA/ionomycin-induced NF-kB reporter in Jurkat cells | inhibition, % at 4 µM | AID 435003 | PMA/ionomycin-induced NF-kB luciferase reporter, luminescence | 330,000 tested, 0.53% active; in the data active = inhibition above about 50%
CRFBP-R2 block: CRF-BP/CRF-R2 complex antagonism; HEK293 CRF-R2/CRF-BP, CRF-induced calcium fluorescence; inhibition, % at 11.8 µM; 350,000 tested, 0.59% active;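 active = inhibition of the ligand-induced calcium signal above about 50% at the single tested concentration, limit read from the data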
UPR CHOP act: activators of apoptotic arm of unfolded protein response (CHOP). CHO-CHOP luciferase reporter, UPR activation, luminescence; percent of tunicamycin response over DMSO baseline. activation, % at 10 µM. 330,000 tested, 0.34% active. AID 449763;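 active = at 10 µM dose, activation of 40% or more, normalized to positive control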;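 note: 100% = tunicamycin at 10 µg/mL and 0% = DMSO alone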
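assay system = CHO CHOP reporter cells | amount = 500 CHO-CHOP cells per well | buffer or medium = F12 with 10% FBS | incubation = 16-18 h cell attachment, then 6 h compound exposure, 37 °C | detection = luminescence read with Steady-Glo | read-out = percent activation relative to tunicamycin control | controls = tunicamycin high control, DMSO low control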
CHOP UPR conf: apoptotic UPR (CHOP) activation, confirmed | shares compounds with UPR CHOP act | CHO-CHOP cells, CHOP-luciferase reporter luminescence; percent of tunicamycin response, DMSO as zero | activation, % at 10 µM | 1,000 tested, 64% active; in the data active = activation above about 33%;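 note: 0% = DMSO wells and 100% = tunicamycin 10 µg/mL wells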
Starred values were filed as active, the others as inactive; x = not tested or not shown.

SMILES	XBP1 UPR activ	697 NFkB inh	Jurkat NFkB inh	CRFBP-R2 block	UPR CHOP act	CHOP UPR conf
C=CCn1c(SCC(=O)c2ccc(O)c(O)c2)nnc1-c1cccc(Cl)c1	11	-16	-1	6	64*	3
COc1ccc(C2C(C#N)=C(N)Oc3cc(O)ccc32)cc1Cl (centres undefined)	-1	-8	-4	-17	0	x
Cc1ccc(NC(=O)COC(=O)c2cccc(S(=O)(=O)N3CCCCCC3)c2)cc1	x	x	x	-3	x	x
C=CCc1cccc(/C=N/NC(=O)c2ccccc2OC)c1O	3	-13	16	13	127*	2
O=C(/C=C\c1ccc(-c2ccccc2)o1)c1ccccc1	10	3	-15	-11	79*	4
COc1ccc(C2Nc3ccc4ccccc4c3-c3c2c(=O)oc2ccccc32)cc1 (centres undefined)	134*	-7	2	x	49*	47*
COc1cc(OC)c(C(=O)Nc2cc(S(=O)(=O)N3CCOCC3)ccc2N2CCOCC2)cc1OC	x	x	x	6	x	x
Cc1cc(O)c(-c2cc(O)c(C)cc2O)cc1O	-8	-16	12	23	74*	136*
O=C1C(=O)c2c(C(=O)c3ccccc3)coc2-c2ccccc21	23	14	-6	-10	48*	30
Cc1ccc(-c2nn(-c3ccccc3)cc2C=C2C(=O)CC(C)(C)CC2=O)cc1	13	-50	-35	-37	48*	206*
O=C(CCS(=O)(=O)c1ccccc1)N(CCCN1CCOCC1)c1nc2ccc(F)cc2s1	-7	-27	-68	x	57*	21
CS(=O)(=O)c1nc(-c2ccc(Br)cc2)cc(-c2ccccc2)c1C#N	11	22	29	-26	279*	130*
Nc1c(Cl)ncnc1NCc1ccccc1	-5	-40	-6	13	-2	x
Cc1oc2c(c1C(=O)c1ccccc1)C(=O)C(=O)c1ccccc1-2	-1	2	-25	5	67*	-2
COC(=O)c1ccc2c(c1)C(C)(C)C(/C=C/c1ccc(OC)c(OC)c1OC)=[N+]2C	-14	-22	9	28	64*	-11
COc1ccc(-n2c(SCC(=O)Nc3ccc([N+](=O)[O-])cc3OC)nc3ccccc32)cc1	-2	-48	-4	30	5	x
C=CCn1nc([N+](=O)[O-])nc1Sc1cccc2cccnc12	14	-17	10	-7	168*	230*
Cn1nnnc1Sc1ncnc2scc(-c3ccc(F)cc3)c12	5	-124	-82	15	5	x
O=C(COc1ccc([N+](=O)[O-])cc1)Nc1cccc2nsnc12	-3	16	-20	1	1	x
CC(=O)NCc1ccc(C(=O)CCl)s1	-9	15	6	11	64*	-5
COc1ccc(C2(C)NC(=O)N(CC(=O)NCc3ccccc3)C2=O)cc1OC (centres undefined)	0	-4	-8	1	1	x
O=C(/C(=C/c1ccc(Cl)cc1)c1nc2ccccc2[nH]1)c1cccs1	-5	-137	40	-6	87*	85*
CCOc1cc(/C=N\NC(=O)c2ccc(NC(=O)CC)cc2)ccc1OC(=O)c1ccccc1	26	-7	1	6	57*	4
O=S(=O)(c1ccc2[nH]ccc2c1)N1CCCCCC1	-4	-17	13	11	2	x
CSc1nsc(SCC(=O)Nc2ccc(NC(C)=O)cc2)n1	-5	4	-22	7	3	x
SMILES	XBP1 UPR activ	697 NFkB inh	Jurkat NFkB inh	CRFBP-R2 block	UPR CHOP act	CHOP UPR conf
C=CCn1c(O)c(N=NC(=S)Nc2ccccc2F)c2cc(S(=O)(=O)N3CCOCC3)ccc21	-1	-17	12	24	88*	121*
Cc1cc(Cl)ccc1OCCCC(=O)NNC(=O)c1ccccc1O	-3	-5	28	-6	-1	x
CC(Sc1ncnc2sc(-c3ccccc3)cc12)C(N)=O (centres undefined)	0	-17	-11	3	5	x
O=C(/C=C/c1ccc([N+](=O)[O-])cc1)/C=C/c1ccco1	-2	-11	11	x	57*	108*
O=[N+]([O-])c1cc(-c2ncccn2)c([N+](=O)[O-])s1	-5	0	-3	21	73*	164*
N#Cc1ccc(C#Cc2ccc3oc4ccccc4c(=O)c3c2)cc1	6	3	11	-10	-1	x
O=C(Nc1ccc(NC(=O)c2cccs2)c(Cl)c1)c1ccco1	-1	-15	-9	10	3	x
C[C@H](CO)N1C[C@H](C)[C@@H](CN(C)S(C)(=O)=O)Oc2ccc(NC(=O)Nc3ccccc3)cc2C1=O	-2	23	11	1	2	x
C[C@H](N)c1nnc(SCC(=O)c2ccc(Cl)cc2)o1	-2	9	-4	22	0	x
COc1ccc(Nc2ccc3c(c2)=NC2(CCCCC2)[N+]=3[O-])cc1	13	-36	17	21	45*	21
Cn1c(SCC(=O)NC2CC2)nnc1-c1ccc(Cl)cc1	0	19	-7	-16	-2	x
CC(C)Oc1ccc(C2CC(=O)N(C)C2=O)cc1 (centres undefined)	-2	5	5	6	3	x
CSc1ccccc1NC(=O)CN(C)C(=O)COc1cccc2cccnc12	13	-7	-6	-5	48*	12
CCOC(=O)N1CCN(C(=O)C(NC(=O)c2ccc(C(C)(C)C)cc2)C(C)C)CC1 (centres undefined)	-1	2	-14	-4	0	x
CC1=CC(=NOC(=O)c2cccc([N+](=O)[O-])c2)C=C(C)C1=O	0	2	13	13	5	x
COC(C/C=C/[C@@H](O)[C@H](C)OCc1ccccc1)OC	-1	12	-2	35	1	x
O=C(CCCN1C(=O)/C(=C\c2ccccc2)SC1=S)Nc1ccc(C(=O)O)cc1	-3	19	-11	-16	0	x
CC(NCc1ccc(OCC(N)=O)cc1)C12CC3CC(CC(C3)C1)C2 (centres undefined)	-5	-2	10	2	-2	x
Cc1ccc(S/C=C\C(=O)c2ccccc2)cc1	0	-132	-16	-7	69*	56*
Cc1ccc(S(=O)(=O)N(C)c2ccc(OCC(=O)NCC3(N(C)C)CCCCC3)cc2)cc1	-2	4	-28	1	1	x
O=C(C#Cc1cccc([N+](=O)[O-])c1)c1ccccc1	-5	-49	10	x	134*	188*
CC(C)N1CSC(=S)N(Cc2ccccc2)C1	1	24	8	-1	75*	94*
O=C(C1CCC(=O)N(C2CCCC2)C1)N1CCN(Cc2cccc(F)c2)CC1 (centres undefined)	-5	-2	-9	-8	0	x
COc1cc(S(=O)(=O)N2CCC(c3nc4ccccc4s3)CC2)ccc1S(=O)(=O)N1CC(C)CC(C)C1 (centres undefined)	7	-17	-6	1	209*	-2
